In ChEMBL document CHEMBL2169868, “Flavone-based novel antidiabetic and antidyslipidemic agents” (J Med Chem, 2012):
Active and inactive are the calls of the source. No cut-off for these calls is given here.

Tests used:
Mus musculus [1] = experiment: Reduction in body weight in diabetic C57BL/KsJ db/db mouse model in hyperglycemia at 25 mg/kg, po qd for 10 days relative to untreated control; assay type: functional
Procedure, shortened: (§1)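 db/db mice (C57BL/KsJ, 12−18 weeks, 40−50 g, glucose 200−350 mg/dL), housed at 23 ± 2.0 °C on a 12 h light cycle. Oral dosing daily for 10 days. Blood glucose checked each morning through day 9. Body weight recorded daily from day 1 to day 10. Mean % change versus vehicle, 5 mice per group; Student t test.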

Syrian golden hamster [2] = experiment: Antidyslipidemic activity in high fructose and high-fat diet fed dyslipidemic Syrian golden hamster model assessed as reduction in LDL-cholesterol level at 100 mg/kg/day for 7 days; assay type: functional, Mesocricetus auratus; design: scale not given: the % may be the effect or the level left
Procedure, shortened: (§2)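 Syrian golden hamsters fed high-fructose high-fat diet; oral dosing in 1% gum acacia at 10, 30, 100 mg/kg (or 25 mg/kg) for 7 days, sham control given vehicle; plasma TG, cholesterol, LDL-C, HDL-C, glycerol and NEFA (kits), lipoprotein lipase activity and body weight; % change versus HFD control, six hamsters per group.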

Rattus norvegicus [3] = experiment: Antihyperlipidemic activity in Triton-induced dyslipidemic Wistar rat model assessed as reduction in cholesterol level at 100 mg/kg, po; assay type: functional; design: scale not given: the % may be the effect or the level left
Procedure, shortened: (§3)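 Male Wistar rats, 8−10 weeks, about 160 g, fed normal pellet diet. Triton X-100 given at 400 mg/kg ip; compound given orally in 1% gum acacia. Retro-orbital blood taken 18 h after Triton and serum separated at 1500g for 10 min. TG and cholesterol measured by kit. Mean % change versus dyslipidemic control, 5 animals.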

Syrian golden hamster [4] = experiment: Antidyslipidemic activity in high fructose and high-fat diet fed dyslipidemic Syrian golden hamster model assessed as increase in HDL-cholesterol level at 100 mg/kg/day for 7 days; assay type: functional, Mesocricetus auratus
Mus musculus [5] = experiment: Antidyslipidemic activity in diabetic C57BL/KsJ db/db mouse model assessed as reduction in plasma cholesterol level at 25 mg/kg, po qd for 10 days; assay type: functional; design: scale not given: the % may be the effect or the level left
Procedure, shortened: (§4)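 db/db mice (blood glucose 200−350, TG 170−250, cholesterol 170−250, HDL-C 32−40 mg/dL) dosed orally at 25 mg/kg daily for 10 days; retro-orbital blood taken on day 11 for plasma TG, cholesterol and HDL-C (and HDL-C/CHOL ratio); mean % change versus vehicle control, 5 mice per group; Student t test.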

Rattus norvegicus [6] = experiment: Antihyperlipidemic activity in Triton-induced dyslipidemic Wistar rat model assessed as reduction in phospholipid level at 100 mg/kg, po; assay type: functional; design: scale not given: the % may be the effect or the level left; procedure, shortened: as §3
Syrian golden hamster [7] = experiment: Antidyslipidemic activity in high fructose and high-fat diet fed dyslipidemic Syrian golden hamster model assessed as reduction in cholesterol level at 100 mg/kg/day for 7 days; assay type: functional, Mesocricetus auratus; design: scale not given: the % may be the effect or the level left
Rattus norvegicus [8] = experiment: Antihyperlipidemic activity in Triton-induced dyslipidemic Wistar rat model assessed as reduction in triglyceride level at 100 mg/kg, po; assay type: functional; design: scale not given: the % may be the effect or the level left; procedure, shortened: as §3
Mus musculus [9] = experiment: Antidyslipidemic activity in diabetic C57BL/KsJ db/db mouse model assessed as reduction in plasma triglyceride level at 25 mg/kg, po qd for 10 days; assay type: functional; design: scale not given: the % may be the effect or the level left; procedure, shortened: as §4
Mus musculus [10] = experiment: Antihyperglycemic activity in diabetic C57BL/KsJ db/db mouse model assessed as reduction in hyperglycemia at 25 mg/kg, po qd for 10 days; assay type: functional; design: scale not given: the % may be the effect or the level left; procedure, shortened: as §1
Mus musculus [11] = experiment: Antihyperglycemic activity in diabetic C57BL/KsJ db/db mouse model assessed as reduction in plasma insulin level in hyperglycemia at 25 mg/kg, po qd for 10 days; assay type: functional; design: scale not given: the % may be the effect or the level left
Procedure, shortened: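 db/db mice dosed orally every day for 10 days. On day 11, retro-orbital blood was drawn and plasma insulin measured. Mean % change versus vehicle-treated control, 5 mice per group; Student t test.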

Syrian golden hamster [12] = experiment: Antidyslipidemic activity in high fructose and high-fat diet fed dyslipidemic Syrian golden hamster model assessed as reduction in triglyceride level at 100 mg/kg/day for 7 days; assay type: functional, Mesocricetus auratus; design: scale not given: the % may be the effect or the level left; procedure, shortened: as §2
Mus musculus [13] = experiment: Antihyperglycemic activity in diabetic C57BL/KsJ db/db mouse model assessed as improvement in glucose tolerance in hyperglycemia at 25 mg/kg, po qd for 10 days; assay type: functional
Procedure, shortened: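 Male/female C57BL/KsJ db/db mice, 12−18 weeks, 40−50 g, selected for glucose 200−350 mg/dL. Oral dosing daily for 10 days. OGTT on day 10 after an overnight fast: compound at −30 min, then 3 g/kg oral glucose at 0 min. Glucose read at 30, 60, 90 and 120 min. AUC taken versus vehicle, 5 mice per group.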

Syrian golden hamster [14] = experiment: Antidyslipidemic activity in high fructose and high-fat diet fed dyslipidemic Syrian golden hamster model assessed as reduction in body weight at 100 mg/kg/day for 7 days; assay type: functional, organism-based; settings: Mesocricetus auratus; procedure, shortened: as §2
Mus musculus [15] = experiment: Antidyslipidemic activity in diabetic C57BL/KsJ db/db mouse model assessed as increase in plasma HDL-C/cholesterol ratio at 25 mg/kg, po qd for 10 days; assay type: functional; procedure, shortened: as §4
Rattus norvegicus [16] = experiment: Antidiabetic activity in sucrose loaded Wistar rat model assessed as reduction in glucose levels at 100 mg/kg, po; assay type: functional; design: scale not given: the % may be the effect or the level left
Mus musculus [17] = experiment: Antidyslipidemic activity in diabetic C57BL/KsJ db/db mouse model assessed as increase in plasma HDL-cholesterol level at 25 mg/kg, po qd for 10 days; assay type: functional; procedure, shortened: as §4
Syrian golden hamster [18] = experiment: Antidyslipidemic activity in high fructose and high-fat diet fed dyslipidemic Syrian golden hamster model assessed as reduction in LDL-cholesterol level at 25 mg/kg/day for 7 days; assay type: functional, Mesocricetus auratus; design: scale not given: the % may be the effect or the level left; procedure, shortened: as §2
Syrian golden hamster [19] = experiment: Antidyslipidemic activity in high fructose and high-fat diet fed dyslipidemic Syrian golden hamster model assessed as reduction in triglyceride level at 25 mg/kg/day for 7 days; assay type: functional, Mesocricetus auratus; design: scale not given: the % may be the effect or the level left
Procedure, shortened: (§5)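 HFD-fed Syrian golden hamsters, six per group, fed a high-fructose diet. Oral dosing in 1% gum acacia for 7 days. Sham group received vehicle. Plasma TG was measured and body weight tracked. Results given as % change versus HFD control.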

Syrian golden hamster [20] = experiment: Antidyslipidemic activity in high fructose and high-fat diet fed dyslipidemic Syrian golden hamster model assessed as reduction in cholesterol level at 25 mg/kg/day for 7 days; assay type: functional, Mesocricetus auratus; design: scale not given: the % may be the effect or the level left
Syrian golden hamster [21] = experiment: Antidyslipidemic activity in high fructose and high-fat diet fed dyslipidemic Syrian golden hamster model assessed as increase in HDL-cholesterol level at 25 mg/kg/day for 7 days; assay type: functional, Mesocricetus auratus
Syrian golden hamster [22] = experiment: Antidyslipidemic activity in high fructose and high-fat diet fed dyslipidemic Syrian golden hamster model assessed as reduction in body weight at 25 mg/kg/day for 7 days; assay type: functional, Mesocricetus auratus; design: scale not given: the % may be the effect or the level left; procedure, shortened: as §2
Syrian golden hamster [23] = experiment: Antidyslipidemic activity in high fructose and high-fat diet fed dyslipidemic Syrian golden hamster model assessed as increase in HDL-cholesterol level at 30 mg/kg/day, po for 7 day, po; assay type: functional, Mesocricetus auratus; procedure, shortened: as §2
Syrian golden hamster [24] = experiment: Reduction in body weight in high fructose and high-fat diet fed dyslipidemic Syrian golden hamster model at 30 mg/kg/day, po for 7 days; assay type: functional, Mesocricetus auratus; design: scale not given: the % may be the effect or the level left; procedure, shortened: as §5
Syrian golden hamster [25] = experiment: Antidyslipidemic activity in high fructose and high-fat diet fed dyslipidemic Syrian golden hamster model assessed as reduction in LDL-cholesterol level at 30 mg/kg/day, po for 7 day, po; assay type: functional, Mesocricetus auratus; design: scale not given: the % may be the effect or the level left; procedure, shortened: as §2
Rattus norvegicus [26] = experiment: Antidiabetic activity in sucrose challenged streptozotocin-induced diabetic Sprague-Dawley rat model assessed as reduction in glucose levels at 100 mg/kg, po measured after 24 hrs; assay type: functional
Syrian golden hamster [27] = experiment: Antidyslipidemic activity in high fructose and high-fat diet fed dyslipidemic Syrian golden hamster model assessed as reduction in NEFA level at 30 mg/kg/day, po for 7 day, po; assay type: functional, Mesocricetus auratus; design: scale not given: the % may be the effect or the level left; procedure, shortened: as §2
Syrian golden hamster [28] = experiment: Antidyslipidemic activity in high fructose and high-fat diet fed dyslipidemic Syrian golden hamster model assessed as reduction in triglyceride level at 30 mg/kg/day, po for 7 day, po; assay type: functional, Mesocricetus auratus; design: scale not given: the % may be the effect or the level left; procedure, shortened: as §5
Syrian golden hamster [29] = experiment: Antidyslipidemic activity in high fructose and high-fat diet fed dyslipidemic Syrian golden hamster model assessed as increase in lipoprotein lipase level at 30 mg/kg/day, po for 7 day, po; assay type: functional, Mesocricetus auratus; procedure, shortened: as §2
Rattus norvegicus [30] = experiment: Antidiabetic activity in sucrose challenged streptozotocin-induced diabetic Sprague-Dawley rat model assessed as reduction in glucose levels at 100 mg/kg, po measured after 5 hrs; assay type: functional; design: scale not given: the % may be the effect or the level left
Syrian golden hamster [31] = experiment: Antidyslipidemic activity in high fructose and high-fat diet fed dyslipidemic Syrian golden hamster model assessed as reduction in glycerol level at 30 mg/kg/day, po for 7 day, po; assay type: functional, Mesocricetus auratus; design: scale not given: the % may be the effect or the level left; procedure, shortened: as §2

| Structure (SMILES) | Activity (Mus musculus [1]) | Activity (Syrian golden hamster [2]) [%] | Activity (Rattus norvegicus [3]) [%] | Activity (Mus musculus [5]) [%] | Activity (Rattus norvegicus [6]) [%] | Activity (Rattus norvegicus [8]) [%] | Activity (Mus musculus [9]) [%] | Activity (Mus musculus [10]) [%] | Activity (Mus musculus [11]) [%] | Activity (Syrian golden hamster [12]) [%] | Activity (Mus musculus [13]) [%] | Activity (Syrian golden hamster [14]) | Percent increase in HDL-C/cholesterol ratio vs vehicle (Mus musculus [15]) | Activity (Rattus norvegicus [16]) [%] | Activity (Mus musculus [17]) [%] | Activity (Syrian golden hamster [18]) [%] | Activity (Syrian golden hamster [19]) [%] | Activity (Syrian golden hamster [22]) [%] | further results |
| --- | --- | --- | --- | --- | --- | --- | --- | --- | --- | --- | --- | --- | --- | --- | --- | --- | --- | --- | --- |
| CC(C)NCC(O)COc1ccc2c(=O)cc(-c3cc(O)cc(O)c3)oc2c1 (racemic) | inactive | 47.7 | 32 | 15.3 | 28 | 32 | 14.2 | 39.5 | 22.3 | 48.9 | 33.2 | Active | 32.1 | 29 | 11.8 | – | – | – | Activity (Syrian golden hamster [4]): 14.9%; Activity (Syrian golden hamster [7]): 13.8% |
| CC(C)(C)NC[C@@H](O)COc1ccc2c(=O)cc(-c3cc(OCc4ccccc4)cc(OCc4ccccc4)c3)oc2c1 | inactive | – | – | 15.9 | – | – | 14.1 | 34.1 | 18 | – | 33.3 | – | 28.8 | – | 8.3 | 9.78 | 8.4 | 3.73 | Activity (Syrian golden hamster [20]): 5.52%; Activity (Syrian golden hamster [21]): 7.08% |
| CN(CCOc1ccc(CC2SC(=O)NC2=O)cc1)c1ccccn1 (stereo not given) [ROSIGLITAZONE] | -18.3% | – | – | 32.6 | – | – | 24.5 | 54.3 | 40.5 | – | 49.5 | – | 108.7 | – | 6.98 | – | – | – | – |
| CC(C)OC(=O)C(C)(C)Oc1ccc(C(=O)c2ccc(Cl)cc2)cc1 [FENOFIBRATE] | – | 56.3 | 18.9 | – | 30.3 | 32.9 | – | – | – | 53.4 | – | Active | – | 6.43 | – | 26.8 | 25.5 | 6.78 | Activity (Syrian golden hamster [23]): 9.68%; Activity (Syrian golden hamster [24]): 10.2%; Activity (Syrian golden hamster [25]): 32.3%; Activity (Rattus norvegicus [26]): inactive; Activity (Syrian golden hamster [27]): 22.2%; Activity (Syrian golden hamster [28]): 30.2%; Activity (Syrian golden hamster [29]): 24.7%; Activity (Rattus norvegicus [30]): 1.47%; Activity (Syrian golden hamster [31]): 22.1% |
| CC(C)NC[C@@H](O)COc1ccc2c(=O)cc(-c3cc(O)cc(O)c3)oc2c1 | inactive | – | – | 11.2 | – | – | 14.1 | 28.2 | 9.1 | – | 22.4 | – | 16.6 | – | 3.59 | – | – | – | – |
